Laboratory results from ChEMBL document CHEMBL1145131, “Structure-based design, synthesis, and biological evaluation of irreversible human rhinovirus 3C protease inhibitors. 8. Pharmacological optimization of orally bioavailable 2-pyridone-containing peptidomimetics” (J Med Chem, 2003).
In brackets after ≈: the same amount, converted by molar mass.

Experiments:
[1] = Compound was tested in vitro for loss of compound after 2 hours exposure to hepatocytes of human at 25 uM concentration; assay type: ADME, organism-based, Hepatocyte; settings: read-out: Metabolism
[2] = Half-life upon exposure to human plasma; assay type: ADME, organism-based
How it was run: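 Pooled heparinized human plasma (10 donors) or 100 mM potassium phosphate pH 7.4 buffer (n = 3 each), spiked to final 25 μM compound from acetonitrile stock. Incubated at 37 °C for 1–3 h with regular sampling. Protein precipitated with acetonitrile, then LC quantification against a 0.05–40 μg/mL standard curve. Half-life by linear regression of mean concentration-time data.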

[3] = Thermodynamic aqueous solubility was determined; assay type: physicochemical; settings: buffer
How it was run: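 1–2 mg compound stirred in 1 mL of pH 7.0, 50 mM phosphate buffer at room temperature for 4 h. Filtered through a 0.45 μm filter. Filtrate concentration determined by HPLC against a standard of known concentration.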

[4] = Compound was tested in vitro for loss of compound after 2 hours exposure to hepatocytes of monkey at 25 uM concentration; assay type: ADME, cell-based, Hepatocyte; settings: simiiformes, read-out: Metabolism
[5] = Compound was tested in vitro for loss of compound after 30 min exposure to liver microsomes of human at 25 uM concentration; assay type: ADME, organism-based; settings: read-out: Metabolism
How it was run: (§1)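 Pooled liver microsomes (dog, monkey or human; 1 mg/mL, 6–8 livers) with 2 mM NADPH in 100 mM potassium phosphate, pH 7.4, preincubated 1 min at 37 °C. Started with 25 μM compound, run 30 min, quenched with acetonitrile. Time-zero controls quenched before compound addition. Remaining compound by reversed-phase HPLC at 215 nm. Reported as % metabolized.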

[6] = Compound was tested for plasma concentration in CM-monkeys 7 hours after oral administration (50 mg/kg); assay type: ADME, organism-based, Macaca fascicularis; settings: cynomolgus monkey
How it was run: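 Male CM-monkeys (BW ~3.9 kg, n = 3), single oral dose of 50 mg/kg in 80:20 propylene glycol:sterile water at 15.0 mg/mL. Blood sampled periodically up to 24 h post-dose. Plasma concentration at 7 h measured by LCMS. Parameters from noncompartmental analysis of individual concentration-time data.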

[7] = Compound was tested in vitro for loss of compound after 30 min exposure to liver microsomes of dog at 25 uM concentration; assay type: ADME, organism-based, Canis lupus familiaris; settings: read-out: Metabolism; how it was run: as §1
[8] = Compound was tested for plasma concentration in dogs 7 hours after oral administration (30 mg/kg); assay type: ADME, organism-based, Canis lupus familiaris; settings: dog
How it was run: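 Male beagle dogs (BW ~9.3 kg, n = 3), single oral dose of 30 mg/kg. Vehicle was 80:20 propylene glycol:sterile water (15.0 mg/mL) or, in some studies, a 0.5% carboxymethyl cellulose suspension. Blood sampled up to 24 h. Plasma level at 7 h determined by LCMS. Noncompartmental analysis of individual concentration-time profiles.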

[9] = Compound was tested in vitro for loss of compound after 2 hours exposure to hepatocytes of dog at 25 uM concentration; assay type: ADME, organism-based, Canis lupus familiaris, Hepatocyte; settings: read-out: Metabolism
Caco-2 = settings: Homo sapiens
Enterovirus [10] = assay: In vitro anti-rhinoviral activity against human rhinovirus serotypes 2,3,9,14,16,25 and 39; assay type: functional, organism-based
Canis familiaris = species: Canis familiaris; assay: Compound was tested for plasma protein binding of dog; assay type: ADME, organism-based, Canis lupus familiaris
How it was run: (§2)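 Ultrafiltration binding. Compound added from 1 mM and 0.1 mM stocks into heparinized dog or human plasma or pH 7.4 phosphate buffer, giving final 1 and 10 μM. Incubated 1 h at 37 °C, then centrifugal ultrafiltration. Filtrate and whole plasma quantified by LCMS with internal standard. % free = filtrate/whole plasma × 100. Three replicates per species per concentration.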

[11] = target: T1, Human rhinovirus A protease (Human rhinovirus sp.) (UniProt Q4U254);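 note: inhibition of the human rhinovirus 3C protease enzyme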
T1 sequence (whole entry): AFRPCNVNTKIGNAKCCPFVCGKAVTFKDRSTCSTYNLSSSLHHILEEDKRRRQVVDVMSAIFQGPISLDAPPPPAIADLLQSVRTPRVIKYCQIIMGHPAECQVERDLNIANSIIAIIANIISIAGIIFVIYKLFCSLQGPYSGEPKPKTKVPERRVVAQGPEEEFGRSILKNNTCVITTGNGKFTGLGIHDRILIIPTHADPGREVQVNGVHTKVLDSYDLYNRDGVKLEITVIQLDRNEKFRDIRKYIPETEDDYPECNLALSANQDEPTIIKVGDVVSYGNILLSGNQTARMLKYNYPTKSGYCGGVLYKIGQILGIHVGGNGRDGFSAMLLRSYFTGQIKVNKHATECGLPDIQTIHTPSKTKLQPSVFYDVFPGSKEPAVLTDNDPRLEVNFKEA

[12] = Compound was tested for human plasma protein binding; assay type: ADME, cell-free; how it was run: as §2
Enterovirus [13] = assay: In vitro antirhinoviral activity against human rhinovirus serotypes 9,14 and 25; assay type: functional, organism-based
[14] = Compound was tested in vitro for loss of compound after 30 min exposure to liver microsomes of monkey at 25 uM concentration; assay type: ADME, Microsome; settings: simiiformes, read-out: Metabolism; how it was run: as §1
Enterovirus [15] = assay: In vitro antirhinoviral activity mean against human rhinovirus serotypes 2, 3, 9, 14, 16 and 25

C#CC[C@@H](C(=O)N[C@H](/C=C/C(=O)OCc1ccccc1)C[C@@H]1CCNC1=O)n1cccc(NC(=O)c2cc(C)on2)c1=O
metabolised at 2 h, 25 µM [1]: 51%
half-life [2]: 4.3 h
solubility thermodynamic [3]: 22 µg/mL (≈ 37.6 µM)
metabolised at 2 h, 25 µM [4]: 69%
metabolised at 0.5 h, 25 µM [5]: 52%
concentration at 7 h [6]: 3 nM
metabolised at 0.5 h, 25 µM [7]: 67%
concentration at 7 h [8]: 563 nM
metabolised at 2 h, 25 µM [9]: 61%
Papp (Caco-2): 18 10e-6 cm s-1
EC50 (Enterovirus [10]): 36 nM
Free (Canis familiaris): 25%
K obs / 1 [11]: 300000 M⁻¹ s⁻¹
Free [12]: 13%

CC[C@@H](C(=O)N[C@H](/C=C/C(=O)OCc1ccccc1)C[C@@H]1CCNC1=O)n1cccc(NC(=O)c2cc(C)on2)c1=O
metabolised at 2 h, 25 µM [1]: 27%
half-life [2]: 2.5 h
solubility thermodynamic [3]: 41 µg/mL (≈ 71.2 µM)
metabolised at 0.5 h, 25 µM [5]: 56%
metabolised at 0.5 h, 25 µM [7]: 69%
concentration at 7 h [8]: 156 nM
metabolised at 2 h, 25 µM [9]: 55%
Papp (Caco-2): 11 10e-6 cm s-1
EC50 (Enterovirus [10]): 64 nM
Free (Canis familiaris): 20%
K obs / 1 [11]: 210000 M⁻¹ s⁻¹
Free [12]: 8%

CC[C@@H](C(=O)N[C@H](/C=C/C(=O)OC1CCCCC1)C[C@@H]1CCNC1=O)n1cccc(NC(=O)c2cc(C)on2)c1=O
EC50 (Enterovirus [13]): 313 nM
K obs / 1 [11]: 23000 M⁻¹ s⁻¹

C#CC[C@@H](C(=O)N[C@H](/C=C/C(=O)OCC(C)(C)C)C[C@@H]1CCNC1=O)n1cccc(NC(=O)c2cc(C)on2)c1=O
EC50 (Enterovirus [10]): 276 nM
K obs / 1 [11]: 128000 M⁻¹ s⁻¹

C#CC[C@@H](C(=O)N[C@H](/C=C(\C)C(=O)OCC)C[C@@H]1CCNC1=O)n1cccc(NC(=O)c2cc(C)on2)c1=O
EC50 (Enterovirus [10]): 1460 nM
K obs / 1 [11]: 12500 M⁻¹ s⁻¹

CC[C@@H](C(=O)N[C@H](/C=C/C(=O)OC(C)(C)C)C[C@@H]1CCNC1=O)n1cccc(NC(=O)c2cc(C)on2)c1=O
EC50 (Enterovirus [10]): 405 nM
K obs / 1 [11]: 45100 M⁻¹ s⁻¹

Cc1cc(CCCOc2c(C)cc(-c3noc(C(F)(F)F)n3)cc2C)on1 [PLECONARIL]
EC50 (Enterovirus [10]): 136 nM

CC[C@@H](C(=O)N[C@H](/C=C/C(=O)OC(C)C)C[C@@H]1CCNC1=O)n1cccc(NC(=O)c2cc(C)on2)c1=O
EC50 (Enterovirus [13]): 322 nM
K obs / 1 [11]: 36000 M⁻¹ s⁻¹

C#CC[C@@H](C(=O)N[C@H](/C=C/C(=O)OCC)C[C@@H]1CCNC1=O)n1cccc(NC(=O)c2cc(C)on2)c1=O [IMOCITRELVIR]
metabolised at 2 h, 25 µM [1]: 85%
half-life [2]: 6.6 h
solubility thermodynamic [3]: 377 µg/mL (≈ 720 µM)
metabolised at 2 h, 25 µM [4]: 79%
metabolised at 0.5 h, 25 µM [5]: 40%
concentration at 7 h [6]: 57 nM
metabolised at 0.5 h, 25 µM [7]: 45%
concentration at 7 h [8]: 248 nM
metabolised at 2 h, 25 µM [9]: 12%
metabolised at 0.5 h, 25 µM [14]: 55%
Papp (Caco-2): 6 10e-6 cm s-1
EC50 (Enterovirus [10]): 58 nM
Free (Canis familiaris): 54%
K obs / 1 [11]: 223000 M⁻¹ s⁻¹
Free [12]: 34%

C#CC[C@@H](C(=O)N[C@H](/C=C/C(=O)OC(C)(C)C)C[C@@H]1CCNC1=O)n1cccc(NC(=O)c2cc(C)on2)c1=O
EC50 (Enterovirus [10]): 361 nM
K obs / 1 [11]: 60500 M⁻¹ s⁻¹

C#CC[C@@H](C(=O)N[C@H](/C=C/C(=O)OC1CCC1)C[C@@H]1CCNC1=O)n1cccc(NC(=O)c2cc(C)on2)c1=O
half-life [2]: 3.3 h
solubility thermodynamic [3]: 25 µg/mL (≈ 45.5 µM)
metabolised at 0.5 h, 25 µM [5]: 52%
metabolised at 0.5 h, 25 µM [7]: 53%
concentration at 7 h [8]: 73 nM
Papp (Caco-2): 14 10e-6 cm s-1
EC50 (Enterovirus [10]): 90 nM
K obs / 1 [11]: 207000 M⁻¹ s⁻¹

C#CC[C@@H](C(=O)N[C@H](/C=C/C(=O)OC1CCCCC1)C[C@@H]1CCNC1=O)n1cccc(NC(=O)c2cc(C)on2)c1=O
EC50 (Enterovirus [13]): 406 nM
K obs / 1 [11]: 34000 M⁻¹ s⁻¹

CC[C@@H](C(=O)N[C@H](/C=C/C(=O)OCC(C)(C)C)C[C@@H]1CCNC1=O)n1cccc(NC(=O)c2cc(C)on2)c1=O
EC50 (Enterovirus [10]): 310 nM
K obs / 1 [11]: 38200 M⁻¹ s⁻¹

CC[C@@H](C(=O)N[C@H](/C=C/C(=O)OC1CCC1)C[C@@H]1CCNC1=O)n1cccc(NC(=O)c2cc(C)on2)c1=O
half-life [2]: 9.2 h
solubility thermodynamic [3]: 192 µg/mL (≈ 356 µM)
metabolised at 0.5 h, 25 µM [5]: 49%
metabolised at 0.5 h, 25 µM [7]: 46%
concentration at 7 h [8]: 222 nM
Papp (Caco-2): 10 10e-6 cm s-1
EC50 (Enterovirus [10]): 76 nM
Free (Canis familiaris): 42%
K obs / 1 [11]: 170000 M⁻¹ s⁻¹
Free [12]: 33%

CC[C@@H](C(=O)N[C@H](/C=C/C(=O)OC1CCCCCC1)C[C@@H]1CCNC1=O)n1cccc(NC(=O)c2cc(C)on2)c1=O
K obs / 1 [11]: 15000 M⁻¹ s⁻¹

C#CC[C@@H](C(=O)N[C@H](/C=C/C(=O)OC1CCCCCC1)C[C@@H]1CCNC1=O)n1cccc(NC(=O)c2cc(C)on2)c1=O
EC50 (Enterovirus [13]): 812 nM
K obs / 1 [11]: 47000 M⁻¹ s⁻¹

CCOC(=O)/C=C/[C@H](C[C@@H]1CCNC1=O)NC(=O)[C@H](Cc1ccc(F)c(F)c1)n1cccc(NC(=O)c2cc(C)on2)c1=O
metabolised at 2 h, 25 µM [1]: 94%
half-life [2]: 1.4 h
solubility thermodynamic [3]: 25 µg/mL (≈ 40.9 µM)
metabolised at 0.5 h, 25 µM [5]: 81%
metabolised at 0.5 h, 25 µM [7]: 57%
Papp (Caco-2): 35 10e-6 cm s-1
EC50 (Enterovirus [10]): 11 nM

C#CC[C@@H](C(=O)N[C@H](/C=C/C(=O)OC(C)C)C[C@@H]1CCNC1=O)n1cccc(NC(=O)c2cc(C)on2)c1=O
EC50 (Enterovirus [15]): 174 nM
K obs / 1 [11]: 100000 M⁻¹ s⁻¹

C#CC[C@@H](C(=O)N[C@H](/C=C/C(=O)OC1CCCC1)C[C@@H]1CCNC1=O)n1cccc(NC(=O)c2cc(C)on2)c1=O
half-life [2]: 12.5 h
solubility thermodynamic [3]: 15 µg/mL (≈ 26.6 µM)
metabolised at 0.5 h, 25 µM [5]: 59%
metabolised at 0.5 h, 25 µM [7]: 76%
concentration at 7 h [8]: 160 nM
Papp (Caco-2): 36 10e-6 cm s-1
EC50 (Enterovirus [10]): 174 nM
Free (Canis familiaris): 20%
K obs / 1 [11]: 186000 M⁻¹ s⁻¹
Free [12]: 7%
